Test results as given in ChEMBL document CHEMBL4725282, “Discovery of a Conformationally Constrained Oxazolidinone with Improved Safety and Efficacy Profiles for the Treatment of Multidrug-Resistant Tuberculosis” (J Med Chem, 2020).

Experiments:
[1] = Toxicity in male Sprague-Dawley rat assessed as change in hematocrit level at 450 mg/kg/day, po administered for 4 weeks followed by 2 week recovery period (Rvb =45.2 +/- 1.7 %); type: organism-based; settings: in vivo, 672 h
[2] = Toxicity in male Sprague-Dawley rat assessed as change in mean corpuscular volume at 450 mg/kg/day, po administered for 4 weeks followed by 2 week recovery period (Rvb =57.5 +/- 2.0 fL); type: organism-based; settings: in vivo, 672 h
[3] = Toxicity in male Sprague-Dawley rat assessed as change in mean corpuscular hemoglobin at 150 mg/kg/day, po administered for 4 weeks followed by 2 week recovery period (Rvb =18.3 +/- 0.4 pg); type: organism-based; settings: in vivo, 672 h
[4] = Toxicity in female Sprague-Dawley rat assessed as change in red blood cell count at 150 mg/kg/day, po administered for 4 weeks followed by 2 week recovery period (Rvb =7.32 +/- 0.20 10^12/L); type: organism-based; settings: in vivo, 672 h
[5] = Toxicity in male Sprague-Dawley rat assessed as change in hemoglobin count at 50 mg/kg/day, po administered for 4 weeks followed by 2 week recovery period (Rvb =144 +/- 5 g/L); type: organism-based; settings: in vivo, 672 h
Cytochrome P450 2C19 = Cytochrome P450 2C19 (Homo sapiens, UniProt P33261); test: Inhibition of CYP2C19 in human liver microsomes after 20 mins by LC-MS/MS analysis; type: ADME
How it was run: (§1)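 Human liver microsomes (0.2 mg/mL) in phosphate buffer, 20 min incubation with compound at 0.1-50 μM alongside isoform-specific substrates and a positive control. Substrate remaining monitored by LC-MS/MS at each concentration; IC50 derived.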

[6] = Toxicity in female Sprague-Dawley rat assessed as histopathological changes in bone marrow at 450 mg/kg/day, po administered for 4 weeks measured post last dose; type: organism-based; settings: in vivo, 672 h
How it was run: (§2)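 SD rats, 6-7 weeks old (96 in total), split into vehicle, 50, 150 and 450 mg/kg/day groups of 12 females and 12 males each, given oral doses once daily for 4 weeks, then 2 weeks of recovery. Mortality, body weight, food intake, eyes, urine and neuropsychic signs were observed. Organ and bone marrow histopathology was done on 8 rats per sex per group after the last dose and on the remaining 4 per sex after 14 days of recovery.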

[7] = Toxicity in female Sprague-Dawley rat assessed as change in mean corpuscular volume at 450 mg/kg/day, po administered for 4 weeks followed by 2 week recovery period (Rvb =56.1 +/- 0.8 fL); type: organism-based; settings: in vivo, 672 h
Cytochrome P450 3A4 = Cytochrome P450 3A4 (Homo sapiens, UniProt P08684); test: Inhibition of CYP3A4 in human liver microsomes after 20 mins by LC-MS/MS analysis; type: ADME; how it was run: as §1
[8] = Volume of distribution in Balb/c mouse at 2.5 mg/kg, iv by LC-MS/MS analysis; type: ADME, organism-based; settings: in vivo
[9] = Half life in Sprague-Dawley rat hepatocytes at 2 uM by LC-MS/MS analysis; type: ADME, cell-based, Hepatocyte
How it was run: (§3)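 Hepatocytes (male CD-1 mouse, male SD rat, male beagle dog, male cynomolgus monkey, pooled human), final 1 μM compound and 1 million cells/mL, made by mixing 2 μM compound with 2 million cells/mL. Incubated at 37 °C in a CO2 incubator; sampled at 0, 15, 30, 60, 90 and 120 min. Quenched with methanol/ACN containing 0.1% formic acid. Parent remaining measured by LC-MS/MS.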

[10] = Toxicity in male Sprague-Dawley rat assessed as change in lymphocyte level at 450 mg/kg/day, po administered for 4 weeks followed by 2 week recovery period (Rvb =77.4 +/- 3.7 %); type: organism-based; settings: in vivo, 672 h
[11] = Toxicity in female Sprague-Dawley rat assessed as change in reticulocyte level at 450 mg/kg/day, po administered for 4 weeks followed by 2 week recovery period (Rvb =2.85 +/- 0.53 %); type: organism-based; settings: in vivo, 672 h
[12] = Toxicity in male Sprague-Dawley rat assessed as abnormalities in urine at 50 to 450 mg/kg/day, po administered for 4 weeks followed by 2 week recovery period measured within last 7 days of recover period; type: organism-based; settings: in vivo, 672 h, dose 50-450 mg/kg/day; how it was run: as §2
[13] = Toxicity in male Sprague-Dawley rat assessed as histopathological changes at 50 to 450 mg/kg/day, po administered for 4 weeks measured post last dose; type: organism-based; settings: in vivo, 672 h, dose 50-450 mg/kg/day
[14] = Toxicity in male Sprague-Dawley rat assessed as change in neutrophil level at 450 mg/kg/day, po administered for 4 weeks followed by 2 week recovery period (Rvb =15.9 +/- 3.4 %); type: organism-based; settings: in vivo, 672 h
[15] = Toxicity in female Sprague-Dawley rat assessed as change in mean platelet volume at 150 mg/kg/day, po administered for 4 weeks followed by 2 week recovery period (Rvb =7.1 +/- 0.5 fL); type: organism-based; settings: in vivo, 672 h
[16] = Toxicity in male Sprague-Dawley rat assessed as changes in neuropsychic symptoms at 50 to 450 mg/kg/day, po administered for 4 weeks measured during last 24 hrs of treatment period; type: organism-based; settings: in vivo, 672 h, dose 50-450 mg/kg/day
[17] = Toxicity in female Sprague-Dawley rat assessed as change in platelet count at 150 mg/kg/day, po administered for 4 weeks followed by 2 week recovery period (Rvb =1051 +/- 122 10^9/L); type: organism-based; settings: in vivo, 672 h
[18] = Toxicity in female Sprague-Dawley rat assessed as change in platelet count at 450 mg/kg/day, po administered for 4 weeks followed by 2 week recovery period (Rvb =1051 +/- 122 10^9/L); type: organism-based; settings: in vivo, 672 h
[19] = Half life in CD-1 mouse hepatocytes at 2 uM by LC-MS/MS analysis; type: ADME, cell-based, Hepatocyte; how it was run: as §3
[20] = Toxicity in Mycobacterium tuberculosis H37Rv infected Balb/c mouse assessed as change in body weight at 100 mg/kg/day, po administered via gavage 5 times per week for 3 weeks starting from 10 days post-infection (reference value: 21.29 +/- 0.84 g); type: organism-based; settings: in vivo, 504 h, time 21 day
[21] = Toxicity in male Sprague-Dawley rat assessed as change in white blood cell count at 450 mg/kg/day, po administered for 4 weeks followed by 2 week recovery period (Rvb =6.12 +/- 1.10 10^9/L); type: organism-based; settings: in vivo, 672 h
How it was run: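 SD rats aged 6-7 weeks, 24 per group (12 female, 12 male): vehicle, 50, 150 or 450 mg/kg/day given orally once daily for 4 weeks, then 2-week recovery. 8 per sex per group dissected after the last dose and 4 per sex after 14-day recovery. Hematology included WBC count, reported as mean ± SD (n = 12), compared with vehicle.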

[22] = Toxicity in male Sprague-Dawley rat assessed as mortality at 50 to 450 mg/kg/day, po administered for 4 weeks followed by 2 week recovery period; type: organism-based; settings: in vivo, 672 h, dose 50-450 mg/kg/day
[23] = Toxicity in male Sprague-Dawley rat assessed as change in mean corpuscular hemoglobin at 50 mg/kg/day, po administered for 4 weeks followed by 2 week recovery period (Rvb =18.3 +/- 0.4 pg); type: organism-based; settings: in vivo, 672 h
[24] = Tmax in Balb/c mouse at 2.5 mg/kg, iv by LC-MS/MS analysis; type: ADME, organism-based; settings: in vivo
How it was run: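 Female BALB/c mice, 20-25 g, five per route. Dosed 25 mg/kg p.o. in 0.5% carboxymethyl cellulose or 2.5 mg/kg i.v. in 10% DMSO/saline. Blood sampled 5 min-72 h (p.o.) or 2 min-48 h (i.v.), quantified by LC/MS/MS with ESI+. Parameters by non-compartmental analysis; F = (AUCpo×dose_iv)/(AUCiv×dose_po)×100%.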

Cytochrome P450 3A4, sequence (P08684 whole entry): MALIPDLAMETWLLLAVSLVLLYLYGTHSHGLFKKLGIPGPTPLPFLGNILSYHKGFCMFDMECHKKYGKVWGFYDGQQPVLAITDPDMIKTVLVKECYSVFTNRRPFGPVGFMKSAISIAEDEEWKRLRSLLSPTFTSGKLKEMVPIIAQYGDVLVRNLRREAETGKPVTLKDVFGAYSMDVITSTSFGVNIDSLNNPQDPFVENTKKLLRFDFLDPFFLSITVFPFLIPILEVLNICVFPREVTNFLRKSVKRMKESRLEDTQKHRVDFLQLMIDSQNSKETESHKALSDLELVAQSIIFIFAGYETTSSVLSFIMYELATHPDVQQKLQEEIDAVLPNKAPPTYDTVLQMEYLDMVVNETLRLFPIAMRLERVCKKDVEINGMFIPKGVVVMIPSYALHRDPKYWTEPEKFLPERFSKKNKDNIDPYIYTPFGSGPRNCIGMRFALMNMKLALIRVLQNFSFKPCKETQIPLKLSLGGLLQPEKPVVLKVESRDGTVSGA
Cytochrome P450 2C19, sequence (P33261 whole entry, canonical isoform): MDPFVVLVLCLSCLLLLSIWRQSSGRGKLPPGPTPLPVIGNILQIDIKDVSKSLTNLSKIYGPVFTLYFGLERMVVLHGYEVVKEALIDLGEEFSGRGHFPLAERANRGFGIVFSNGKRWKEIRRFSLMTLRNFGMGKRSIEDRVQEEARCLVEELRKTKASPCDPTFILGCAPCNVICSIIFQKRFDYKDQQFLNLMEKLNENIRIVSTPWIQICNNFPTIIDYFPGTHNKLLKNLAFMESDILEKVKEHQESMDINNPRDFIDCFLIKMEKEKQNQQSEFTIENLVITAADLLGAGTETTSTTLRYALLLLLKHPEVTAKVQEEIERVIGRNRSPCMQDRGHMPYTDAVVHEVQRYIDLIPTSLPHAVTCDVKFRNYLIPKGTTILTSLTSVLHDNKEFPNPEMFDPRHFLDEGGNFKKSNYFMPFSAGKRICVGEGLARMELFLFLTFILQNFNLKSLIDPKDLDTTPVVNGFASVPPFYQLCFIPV

CC(=O)NC[C@@H]1OC(=O)N2c3cc(F)c(N4CCSCC4)cc3OC[C@@H]12
Activity [1]: 43.8%
Activity [2]: 58.7 fL
Activity [3]: 18.5 pg
Activity [4]: 6.61 10^12/L
Activity [5]: 136 g/L
IC50 (Cytochrome P450 2C19): 48.2 µM
Activity [6]: Non-Toxic
Activity [7]: 56.5 fL
IC50 (Cytochrome P450 3A4): > 50 µM
Vd [8]: 2.72 L/kg
half-life at 2 µM [9]: 1.67 h
Activity [10]: 80.7%
Activity [11]: 2.93%
Activity [12]: Non-Toxic
Activity [13]: Non-Toxic
Activity [14]: 13.7%
Activity [15]: 7.4 fL
Activity [16]: Non-Toxic
Activity [17]: 787 10^9/L
Activity [18]: 735 10^9/L
half-life at 2 µM [19]: 1.27 h
Activity [20]: 21.25 g
Activity [21]: 5.06 10^9/L
Activity [22]: Non-Toxic
Activity [23]: 18.7 pg

CC(=O)NC[C@@H]1OC(=O)N2c3cc(F)c(N4CC[S+]([O-])CC4)cc3OC[C@@H]12
Tmax [24]: 0.7 h
